In ChEMBL document CHEMBL3992541, “Combined treatment with zingerone and its novel derivative synergistically inhibits TGF-β1 induced epithelial-mesenchymal transition, migration and invasion of human hepatocellular carcinoma cells” (2017):
Activity calls are given as the source filed them. The calls are words filed in the database; no cut-off is given here.

Key:
SNU-182 [1] = assay: Inhibition of TGFbeta1-induced migration in human SNU182 cells at 40 uM measured after 48 hrs in presence of (E)-1-(9-Ethyl-9H-carbazol-3-yl)-5-(4-hydroxy-3-methoxyphenyl)pent-1-en-3-one by wound healing assay; type: functional, cell-based
Summary of the method: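 Wound healing: SNU182 monolayers at about 90% confluence scratched with a pipette tip and washed. Medium with TGF-β1, with or without 40 µM mixture, then added. Wound imaged at 0 and 48 h; relative motility from cell surface area. Mean±SD of triplicates.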

[2] = molecular target: T1, NF-kappa-B inhibitor alpha (Homo sapiens) (UniProt P25963); assay: (§1) Inhibition of TGFbeta1-induced IkB-alpha phosphorylation in human SNU182 cells at 20 to 40 uM preincubated for 2 hrs followed by TGFbeta1 addition measured after 120 mins in presence of (E)-1-(9-Ethyl-9H-carbazol-3-yl)-5-(4-hydroxy-3-methoxyphenyl)pent-1-en-3-one by Western blot method; type: cell-based
T1 sequence (whole entry): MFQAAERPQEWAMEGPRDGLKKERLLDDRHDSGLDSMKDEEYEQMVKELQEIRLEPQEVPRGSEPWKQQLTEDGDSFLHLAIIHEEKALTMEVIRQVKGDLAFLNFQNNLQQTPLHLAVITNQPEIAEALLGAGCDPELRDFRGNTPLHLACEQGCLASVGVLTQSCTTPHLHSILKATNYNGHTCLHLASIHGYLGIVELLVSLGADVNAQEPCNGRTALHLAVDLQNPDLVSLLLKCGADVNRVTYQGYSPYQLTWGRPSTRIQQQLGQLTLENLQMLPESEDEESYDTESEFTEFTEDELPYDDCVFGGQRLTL
Summary of the method: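 SNU182 cells pretreated with the mixture (20 and 40 µM) for 2 h, then exposed to TGF-β1 for 120 min. IκB protein assessed by Western blot, with GAPDH loading control.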

SNU-182 [3] = assay: as §1, with “epithelial-mesenchymal transition” for “IkB-alpha phosphorylation”, “assessed as reduction in upregulation of N-cadherin expression” for “at 20 to 40 uM”, “48 hrs” for “120 mins”; type: functional, cell-based
Summary of the method: (§2)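 Pretreatment of SNU182 cells with the mixture at 20 and 40 µM for 2 h in serum-free medium, followed by TGF-β1 5 ng/ml for 48 h. N-cadherin and Snail detected by Western blot against GAPDH.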

[4] = molecular target: Transcription factor Jun (Homo sapiens) (UniProt P05412); assay: Inhibition of TGFbeta1-induced AP-1 binding activity in human SNU182 cells at 20 to 40 uM measured after 48 hrs in presence of (E)-1-(9-Ethyl-9H-carbazol-3-yl)-5-(4-hydroxy-3-methoxyphenyl)pent-1-en-3-one by luciferase reporter gene assay; type: cell-based
Sequence of Transcription factor Jun (Homo sapiens) (P05412 whole entry): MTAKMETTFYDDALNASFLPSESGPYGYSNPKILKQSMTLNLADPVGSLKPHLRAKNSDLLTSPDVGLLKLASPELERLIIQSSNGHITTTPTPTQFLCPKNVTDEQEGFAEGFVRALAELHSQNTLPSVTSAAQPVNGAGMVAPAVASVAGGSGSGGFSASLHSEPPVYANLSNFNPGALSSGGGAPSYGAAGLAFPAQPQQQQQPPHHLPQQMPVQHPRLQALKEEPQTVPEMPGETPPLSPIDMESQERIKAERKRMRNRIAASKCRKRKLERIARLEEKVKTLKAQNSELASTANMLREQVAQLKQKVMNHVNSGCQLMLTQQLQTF
Summary of the method: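 SNU182 transfected with pGL4.44-AP-1-RE-Luc or empty pGL4.44, pretreated with the mixture (20 and 40 µM), then stimulated with TGF-β1 or DMSO. Luciferase reporter activity read. Mean±SD of triplicates.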

SNU-182 [5] = assay: Inhibition of TGFbeta1-induced epithelial-mesenchymal transition in human SNU182 cells assessed as reduction in MMP2 mRNA expression preincubated for 2 hrs followed by TGFbeta1 addition measured after 48 hrs in presence of (E)-1-(9-Ethyl-9H-carbazol-3-yl)-5-(4-hydroxy-3-methoxyphenyl)pent-1-en-3-one by qRT-PCR method; type: functional, cell-based
Summary of the method: (§3)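 SNU182 cells pretreated 2 h with single agents (12.5 or 40 µM) or the mixture (20 or 40 µM), then TGF-β 5 ng/ml for 48 h. MMP-2 and MMP-9 mRNA measured by RT-PCR with densitometry and by qRT-PCR, fold change by the 2^-ΔΔCt method. Mean±SD of triplicates.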

SNU-182 [6] = assay: Growth inhibition of human SNU182 cells at <50 uM after 48 hrs by CCK8 assay; type: functional, cell-based
SNU-182 [7] = assay: Inhibition of TGFbeta1-induced epithelial-mesenchymal transition in human SNU182 cells assessed as reduction in MMP2 mRNA expression preincubated for 2 hrs followed by TGFbeta1 addition measured after 48 hrs in presence of zingerone by qRT-PCR method; type: functional, cell-based; summary of the method: as §3
SNU-182 [8] = assay: Inhibition of TGFbeta1-induced epithelial-mesenchymal transition in human SNU182 cells assessed as reduction in MMP9 mRNA expression at 12.5 uM preincubated for 2 hrs followed by TGFbeta1 addition measured after 48 hrs by qRT-PCR method; type: functional, cell-based; summary of the method: as §3
[9] = molecular target: Mitogen-activated protein kinase; ERK1/ERK2 (Homo sapiens) (UniProt P27361+P28482); assay: Inhibition of TGFbeta1-induced p44/42 MAPK phosphorylation in human SNU182 cells measured after 48 hrs in presence of zingerone by Western blot method; type: cell-based
Sequence of Mitogen-activated protein kinase; ERK1/ERK2 (Homo sapiens) (P27361 whole entry, looked up): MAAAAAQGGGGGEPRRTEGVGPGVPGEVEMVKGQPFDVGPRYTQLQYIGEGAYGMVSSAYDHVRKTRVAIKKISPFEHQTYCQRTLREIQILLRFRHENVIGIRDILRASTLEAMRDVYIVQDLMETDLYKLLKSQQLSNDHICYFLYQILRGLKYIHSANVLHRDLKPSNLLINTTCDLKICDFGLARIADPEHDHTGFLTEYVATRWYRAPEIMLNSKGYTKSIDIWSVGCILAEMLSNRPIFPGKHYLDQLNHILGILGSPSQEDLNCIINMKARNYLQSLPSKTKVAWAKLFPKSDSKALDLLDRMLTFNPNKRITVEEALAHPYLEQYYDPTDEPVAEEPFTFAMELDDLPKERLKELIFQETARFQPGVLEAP
Sequence of Mitogen-activated protein kinase; ERK1/ERK2 (Homo sapiens) (P28482 whole entry, looked up): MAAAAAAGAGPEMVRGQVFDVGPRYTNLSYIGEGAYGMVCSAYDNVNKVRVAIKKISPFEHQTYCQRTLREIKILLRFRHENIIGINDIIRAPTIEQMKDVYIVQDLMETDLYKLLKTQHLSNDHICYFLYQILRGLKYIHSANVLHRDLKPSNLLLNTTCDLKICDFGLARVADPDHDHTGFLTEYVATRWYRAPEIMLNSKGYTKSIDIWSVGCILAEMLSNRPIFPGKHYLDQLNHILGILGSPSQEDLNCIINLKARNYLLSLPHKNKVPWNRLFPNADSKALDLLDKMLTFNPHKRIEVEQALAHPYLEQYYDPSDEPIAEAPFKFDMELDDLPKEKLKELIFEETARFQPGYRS
Summary of the method: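 SNU182 cells incubated 48 h with TGF-β1 5 ng/ml alone or together with the mixture at 20 and 40 µM, then lysed. Phospho-p42/44 MAPK detected by Western blot, with total p42/44 MAPK as loading control.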

SNU-182 [10] = assay: Inhibition of TGFbeta1-induced epithelial-mesenchymal transition in human SNU182 cells assessed as reduction in upregulation of Snail expression preincubated for 2 hrs followed by TGFbeta1 addition measured after 48 hrs in presence of zingerone by Western blot method; type: functional, cell-based
Summary of the method: (§4)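 SNU182 cells pretreated 2 h with single agents (12.5 or 40 µM) or the mixture (20 and 40 µM), then stimulated with TGF-β1 5 ng/ml for 48 h. E-cadherin and Snail protein detected by Western blot, with GAPDH as loading control.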

SNU-182 [11] = assay: Inhibition of TGFbeta1-induced epithelial-mesenchymal transition in human SNU182 cells assessed as reduction in upregulation of N-cadherin expression preincubated for 2 hrs followed by TGFbeta1 addition measured after 48 hrs in presence of zingerone by Western blot method; type: functional, cell-based; summary of the method: as §2
SNU-182 [12] = assay: Inhibition of TGFbeta1-induced epithelial-mesenchymal transition in human SNU182 cells assessed as reduction in upregulation of Snail expression at 12.5 uM preincubated for 2 hrs followed by TGFbeta1 addition measured after 48 hrs by Western blot method; type: functional, cell-based; summary of the method: as §4
SNU-182 [13] = assay: Inhibition of TGFbeta1-induced epithelial-mesenchymal transition in human SNU182 cells assessed as reduction in downregulation of E-cadherin expression at 12.5 uM preincubated for 2 hrs followed by TGFbeta1 addition measured after 48 hrs by Western blot method; type: functional, cell-based; summary of the method: as §4

Row | SMILES | inhibition (SNU-182 [1]) | inhibition [2] | inhibition (SNU-182 [3]) | inhibition [4] | inhibition (SNU-182 [5]) | growth inhibition (GI) (SNU-182 [6]) | inhibition (SNU-182 [7]) | inhibition (SNU-182 [8]) | inhibition [9] | inhibition (SNU-182 [10]) | inhibition (SNU-182 [11]) | inhibition (SNU-182 [12]) | inhibition (SNU-182 [13])
1 | COc1cc(CCC(C)=O)ccc1O | Active | Active | Dose-dependent effect | Active | Dose-dependent effect | inactive |  |  |  |  |  |  | 
2 | CCn1c2ccccc2c2cc(/C=C/C(=O)CCc3ccc(O)c(OC)c3)ccc21 |  |  |  |  |  |  | Dose-dependent effect | inactive | Dose-dependent effect | Dose-dependent effect | Dose-dependent effect | inactive | inactive
